Data on eleven molecules can be found in ChEMBL document CHEMBL1143693, “Cancer chemopreventive effects of cycloartane-type and related triterpenoids in in vitro and in vivo models” (J Nat Prod, 2007).

By IC50 is commonly meant the point on the concentration scale where inhibition reaches its midpoint. Lower therefore signals higher potency.

Experiment [1] is filed under the species Mus musculus. In words: Inhibition of TPA-induced skin tumor promotion in ICR mouse assessed as incidence of skin papilloma at 85 nmol after 20 weeks. The class given is functional. Particulars: values are per cent of control. A digest of the protocol:
(§1)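 Specific pathogen-free ICR mice, 15 per group, were initiated with DMBA and promoted with TPA, with or without 85 nmol compound. Papilloma incidence and mean papillomas per mouse were recorded up to 20 weeks of promotion. Groups were compared by Student's t-test.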

For experiment [2], the species on record is Mus musculus. In words: Inhibition of TPA-induced skin tumor promotion in ICR mouse assessed as reduction in number of skin papillomas at 85 nmol. The class given is functional, organism-based. Summed up:
as §1

Experiment [3] deals with Human gammaherpesvirus 4. Description: Inhibition of TPA-induced Epstein-Barr virus early antigen activation assessed as EBV-EA induction in Raji cells at 320 nM after 48 hrs relative to TPA; values are per cent of control. The note with it: human gammaherpesvirus 4, Raji.
The test system of experiment [4] is Human gammaherpesvirus 4. Description: Inhibition of TPA-induced Epstein-Barr virus early antigen activation assessed as EBV-EA induction in Raji cells at 3.2 nM after 48 hrs relative to TPA; values are per cent of control. The note with it: human gammaherpesvirus 4, Raji.
The species named for experiment [5] is Mus musculus. In words: Inhibition of TPA-induced skin tumor promotion in ICR mouse assessed as incidence of skin papilloma at 85 nmol after 10 weeks. The class given is functional. Summed up:
as §1

Experiment [6] deals with Human gammaherpesvirus 4. Description: Inhibition of TPA-induced Epstein-Barr virus early antigen activation assessed as EBV-EA induction in Raji cells at 32 nM after 48 hrs relative to TPA; values are per cent of control. Particulars: human gammaherpesvirus 4, Raji.
A further experiment relates to Raji. In words: Cell viability of Raji cells at 320 nM. Format: functional, Homo sapiens.
For experiment [7], the system named is Human gammaherpesvirus 4. Description: Inhibition of TPA-induced Epstein-Barr virus early antigen activation in Raji cells after 48 hrs. The class given is functional, organism-based. Particulars: human gammaherpesvirus 4, Raji.
Experiment [8] relates to Human gammaherpesvirus 4. In words: Inhibition of TPA-induced Epstein-Barr virus early antigen activation assessed as EBV-EA induction in Raji cells at 0.32 nM after 48 hrs relative to TPA; values are per cent of control. The note with it: human gammaherpesvirus 4, Raji.
Experiment [9] in a line: Scavenging activity against NO generation in human Chang liver cells assessed as inhibition of NOR1-activation at 350 nM relative to NOR1. The class given is functional.

Each structure is given as a SMILES string. Calls of active or inactive are those of the source. No cut-off for these calls is given here.

As for `COCC(O)(CC[C@@H](C)[C@H]1CC[C@@]2(C)[C@@H]3CC[C@H]4C(C)(C)[C@@H](O)CC[C@@]45C[C@@]35CC[C@]12C)C(C)C` (stereo partly drawn), in the experiment listed under Mus musculus [1], the “response, % of control” value is reported as 87%. For the same molecule, the result in the experiment listed under Mus musculus [2] was Active. For the same molecule, in the experiment with Human gammaherpesvirus 4 [3], the level, % of control at 0.32 µM worked out at 0%. Also, the level, % of control at 0.0032 µM in the experiment on Human gammaherpesvirus 4 [4] was found to be 65.4%. Further, the Papilloma incidence % in the experiment filed under Mus musculus [5] is given as 27%. Moreover, the level, % of control at 0.032 µM in the experiment on Human gammaherpesvirus 4 [6] turned out to be 15.2%. The Activity with Raji was determined as 70%; in experiment [9] it was 2.1. The same molecule gave an IC50 with Human gammaherpesvirus 4 [7] of 6.7 nM. Also, in the experiment on Human gammaherpesvirus 4 [8], the level, % of control at 0.00032 µM was found to be 83.1%.
Turning to `CC(C)C(O)(CO)CC[C@@H](C)[C@H]1CC[C@@]2(C)[C@@H]3CC[C@H]4C(C)(C)[C@@H](O)CC[C@@]45C[C@@]35CC[C@]12C` (stereo partly drawn), the “response, % of control” value in the experiment listed under Mus musculus [1] is given as 80%. Moreover, the outcome in the experiment filed under Mus musculus [2] was Active. In the experiment with Human gammaherpesvirus 4 [3], the level, % of control at 0.32 µM is 0%. In addition, in the experiment on Human gammaherpesvirus 4 [4], the level, % of control at 0.0032 µM stood at 63.2%. Further, the Papilloma incidence % in the experiment filed under Mus musculus [5] was determined as 20%. In addition, the level, % of control at 0.032 µM with Human gammaherpesvirus 4 [6] is 13%. Moreover, the Activity worked out at 70% with Raji and 2.2 in experiment [9]. This molecule yielded an IC50 with Human gammaherpesvirus 4 [7] of 6.1 nM. Besides, the level, % of control at 0.00032 µM with Human gammaherpesvirus 4 [8] turned out to be 81%.
For the molecule `CC(C)=CCC[C@@H](C)[C@H]1CC[C@@]2(C)[C@@H]3CC[C@H]4[C@H](C)[C@@H](O)CC[C@@]45C[C@@]35CC[C@]12C`, in the experiment with Human gammaherpesvirus 4 [3], the level, % of control at 0.32 µM was determined as 0%. The level, % of control at 0.0032 µM in the experiment with Human gammaherpesvirus 4 [4] was found to be 71.4%. In addition, the level, % of control at 0.032 µM in the experiment on Human gammaherpesvirus 4 [6] is 30.2%. Further, the Activity came to 70% in the experiment with Raji and 1.8 in [9]. For the same molecule, the IC50 in the experiment on Human gammaherpesvirus 4 [7] was 9.5 nM. Besides, the level, % of control at 0.00032 µM in the experiment on Human gammaherpesvirus 4 [8] came out at 94.6%.
Take `CC(C)=C(C)CC[C@@H](C)[C@H]1CC[C@@]2(C)[C@@H]3CC[C@H]4C(C)(C)[C@@H](O)CC[C@@]45C[C@@]35CC[C@]12C` [CYCLOBRANOL]: in the experiment with Human gammaherpesvirus 4 [3], the level, % of control at 0.32 µM is 0%. Besides, the level, % of control at 0.0032 µM in the experiment with Human gammaherpesvirus 4 [4] is 71.3%. For the same molecule, the level, % of control at 0.032 µM with Human gammaherpesvirus 4 [6] was found to be 30.5%. The Activity in the experiment on Raji stood at 70%; in experiment [9], 1.9. Also, 9.4 nM corresponded to half-maximal inhibition in the experiment with Human gammaherpesvirus 4 [7] (IC50). The level, % of control at 0.00032 µM in the experiment on Human gammaherpesvirus 4 [8] came to 94.5%.
As for `C=C(CC[C@@H](C)[C@H]1CC[C@@]2(C)[C@@H]3CC[C@H]4[C@H](C)C(=O)CC[C@@]45C[C@@]35CC[C@]12C)C(C)C` [CYCLOEUCALENONE], the level, % of control at 0.32 µM in the experiment with Human gammaherpesvirus 4 [3] worked out at 0%. Moreover, in the experiment with Human gammaherpesvirus 4 [4], the level, % of control at 0.0032 µM turned out to be 74%. In addition, the level, % of control at 0.032 µM in the experiment with Human gammaherpesvirus 4 [6] was determined as 33.4%. Further, the Activity in the experiment on Raji came to 70%; in [9], 1.5. Also, in the experiment on Human gammaherpesvirus 4 [7], the IC50 was found to be 10.3 nM. For the same molecule, the level, % of control at 0.00032 µM in the experiment on Human gammaherpesvirus 4 [8] came to 96.2%.
`CC(=O)O[C@@H]1CC[C@]23C[C@]24CC[C@]2(C)[C@@H]([C@H](C)CCC=C(C)C)CC[C@@]2(C)[C@@H]4CC[C@H]3C1(C)C`: the level, % of control at 0.32 µM in the experiment on Human gammaherpesvirus 4 [3] came out at 0%. Further, the level, % of control at 0.0032 µM with Human gammaherpesvirus 4 [4] was found to be 73.1%. Further, the level, % of control at 0.032 µM in the experiment on Human gammaherpesvirus 4 [6] came out at 33.2%. Moreover, the Activity in the experiment with Raji worked out at 70%; in [9] it was 1.6. The molecule further displayed an IC50 in the experiment on Human gammaherpesvirus 4 [7] of 10.2 nM. Also, the level, % of control at 0.00032 µM with Human gammaherpesvirus 4 [8] worked out at 96%.
On to `CC(C)=CCC[C@@H](C)[C@H]1CC[C@@]2(C)[C@@H]3CC[C@H]4C(C)(C)[C@H](O)CC[C@@]45C[C@@]35CC[C@]12C`, for which, in the experiment with Human gammaherpesvirus 4 [3], the level, % of control at 0.32 µM was found to be 0%. Moreover, the level, % of control at 0.0032 µM with Human gammaherpesvirus 4 [4] is 70.3%. Moreover, in the experiment with Human gammaherpesvirus 4 [6], the level, % of control at 0.032 µM came to 29.7%. Further, the Activity with Raji was 70%; in experiment [9], 1.8. Also, 9.2 nM corresponded to half-maximal inhibition in the experiment on Human gammaherpesvirus 4 [7] (IC50). Also, the level, % of control at 0.00032 µM with Human gammaherpesvirus 4 [8] is 93.7%.
On to `CC(C)=CCC[C@@H](C)[C@H]1CC[C@@]2(C)[C@@H]3CC[C@H]4C(C)(C)[C@@H](O)CC[C@@]45C[C@@]35CC[C@]12C` [CYCLOARTENOL], for which, in the experiment with Human gammaherpesvirus 4 [3], the level, % of control at 0.32 µM amounted to 0%. Besides, the level, % of control at 0.0032 µM in the experiment on Human gammaherpesvirus 4 [4] was determined as 69.9%. Moreover, the level, % of control at 0.032 µM with Human gammaherpesvirus 4 [6] came out at 25.8%. For the same molecule, the results for the Activity (in the experiment on Raji; in [9]) were 70% and 1.6, respectively. Besides, the IC50 in the experiment with Human gammaherpesvirus 4 [7] was 8.8 nM. For the same molecule, in the experiment on Human gammaherpesvirus 4 [8], the level, % of control at 0.00032 µM was found to be 93.5%.
In the case of `C=C(C)[C@@H](C)CC[C@@H](C)[C@H]1CC[C@@]2(C)[C@@H]3CC[C@H]4[C@@H](C)C(=O)CC[C@@]45C[C@@]35CC[C@]12C`, the level, % of control at 0.32 µM in the experiment on Human gammaherpesvirus 4 [3] worked out at 0%. Besides, the level, % of control at 0.0032 µM with Human gammaherpesvirus 4 [4] stood at 72.7%. Besides, the level, % of control at 0.032 µM in the experiment with Human gammaherpesvirus 4 [6] was found to be 32.4%. Besides, the results for the Activity (in the experiment with Raji; in [9]) were 70% and 1.8, respectively. Inhibition in the experiment with Human gammaherpesvirus 4 [7] was half-maximal at 9.9 nM (IC50). Further, the level, % of control at 0.00032 µM in the experiment on Human gammaherpesvirus 4 [8] came to 94.6%.
For `C[C@H](CCC(O)C(C)(C)O)[C@H]1CC[C@@]2(C)[C@@H]3CC[C@H]4C(C)(C)C(=O)CC[C@@]45C[C@@]35CC[C@]12C` (stereo partly drawn), the level, % of control at 0.32 µM in the experiment on Human gammaherpesvirus 4 [3] was determined as 0%. In the experiment with Human gammaherpesvirus 4 [4], the level, % of control at 0.0032 µM is 66.8%. Further, the level, % of control at 0.032 µM with Human gammaherpesvirus 4 [6] is 19.1%. Further, the Activity with Raji is 70%; in experiment [9] it was 2. Further, in the experiment on Human gammaherpesvirus 4 [7], the IC50 stood at 7.4 nM. Moreover, the level, % of control at 0.00032 µM in the experiment on Human gammaherpesvirus 4 [8] is 88.4%.
Consider `C=C(CC[C@@H](C)[C@H]1CC[C@@]2(C)[C@@H]3CC[C@H]4C(C)(C)[C@@H](O)CC[C@@]45C[C@@]35CC[C@]12C)C(C)C`, for which the level, % of control at 0.32 µM in the experiment on Human gammaherpesvirus 4 [3] was 0%. In addition, the level, % of control at 0.0032 µM in the experiment with Human gammaherpesvirus 4 [4] came out at 68.1%. Also, in the experiment on Human gammaherpesvirus 4 [6], the level, % of control at 0.032 µM worked out at 23.2%. The Activity in the experiment with Raji worked out at 70%; in [9], 1.7. The midpoint of inhibition in the experiment with Human gammaherpesvirus 4 [7], the IC50, lay at 8.8 nM. Also, the level, % of control at 0.00032 µM in the experiment on Human gammaherpesvirus 4 [8] was 91.4%.
